{"source": "ChEMBL document CHEMBL1687750", "about": "“Nonclinical pharmacokinetics of oseltamivir and oseltamivir carboxylate in the central nervous system” (Antimicrob Agents Chemother, 2009)", "key": {"[1]": {"experiment": "Cmax in non-perfused Sprague-Dawley rat brain at 30 mg/kg, iv after 0.25 hrs", "type": "ADME, organism-based", "design": "dose 30 mg/kg, route intravenous", "in_short": "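Nonfasted adult rats received 30 mg/kg in aqueous 0.9% NaCl (pH 4.0) by slow tail-vein injection over 20–30 s. Groups were sampled at 5 min and 0.25, 0.5, 1, 2, 4 and 8 h, with 4–5 rats per time point, under terminal isoflurane. Blood was taken by heart puncture and CSF from the cisterna magna. Brains were homogenized either unperfused or after transcardial saline perfusion. Samples were assayed by LC-MS/MS, and pooled composite data were analyzed noncompartmentally.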"}, "Brain": {"test_system": "Brain", "experiment": "Terminal half life in non-perfused Sprague-Dawley rat brain assessed as active metabolite oseltamivir carboxylate level at 30 mg/kg, iv", "type": "ADME, organism-based", "design": "dose 30 mg/kg, route intravenous", "conditions": "in vivo", "in_short": "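Nonfasted Sprague-Dawley rats given 30 mg/kg i.v. in 0.9% NaCl pH 4.0 by tail vein over 20–30 s. Terminal sampling under isoflurane at 5 min, 0.25, 0.5, 1, 2, 4 and 8 h (4–5 rats/time): plasma, CSF, and brain homogenate, with or without saline perfusion. LC-MS/MS. t1/2, Vss and ratios from noncompartmental analysis of pooled composite concentrations.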"}, "[2]": {"experiment": "Prodrug conversion in human liver S9 fractions assessed as oseltamivir carboxylate generation rate assessed per mg of protein per min", "type": "ADME, subcellular, S9 fraction", "in_short": "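S9 from brain or liver (rat S9 made by homogenizing tissue in ~4 ml Tris-sucrose buffer per g, supernatant after 9,000 × g at 10°C; pooled human brain and liver S9 also used), protein by bicinchoninic acid assay. Oseltamivir: triplicate, 10 μM 14C-oseltamivir final, 1.0 mg S9 protein, 100 mM Tris-HCl pH 7.4, 30 min at 37°C, quenched with TCA-acetonitrile.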"}, "[3]": {"experiment": "Prodrug conversion in 7 days old male rat brain S9 fractions assessed as paranitrophenol generation rate assessed per mg of protein per min", "type": "ADME, tissue-based"}}, "data": [{"smiles": "CCC(CC)O[C@@H]1C=C(C(=O)O)C[C@H](N)[C@H]1NC(C)=O", "note": "[OSELTAMIVIR CARBOXYLATE]", "values": [{"measurement": "Cmax", "setting": "[1]", "result": 164, "unit": "ng/g"}, {"measurement": "beta t1/2", "setting": "Brain", "result": 30.5, "unit": "min"}]}, {"smiles": "CCOC(=O)C1=C[C@@H](OC(CC)CC)[C@H](NC(C)=O)[C@@H](N)C1", "note": "[OSELTAMIVIR]", "values": [{"measurement": "Activity", "setting": "[2]", "result": 119, "unit": "pmol/s"}, {"measurement": "Activity", "setting": "[3]", "result": 80, "unit": "nmol"}]}]}
